The record followed here is the RNAGym collection of RNA variant scans (doi:10.1126/science.aae0568).

Variants at the floor of the assay were thinned out.

B1: tRNA (parent)
chain: GUUCCGUUGGCGUAAUGGUAACGCGUCUCCCUCCUAAGGAGAAGACUGCGGGUUCGAGUCCCGUACGGAACG

In the data set the parent is B1. Put plainly: yeast fitness relative to wild type (ratio to wild type); higher = fitter; tRNA-Arg(CCU), competitive growth, 37 C, YPD. In outline:
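Start and end populations of a pooled competition were compared by 100-nucleotide paired-end sequencing of gene amplicons. The Saccharomyces cerevisiae strains carried tRNA-Arg(CCU) gene variants at the native genomic locus, synthesised with a 3% per-site mutation rate at 69 sites, and competed in YPD at 37°C for 24 hours in six parallel replicates. Darwinian fitness relative to wild type was based on the change in genotype frequencies. Genotypes required ≥ 100 starting reads, and estimates < 0.5 were set to 0.5.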
Take GUUCCGUUGGCGUAAUGGUAACGUGUCUCUGUCCUAAGGAGAAGACUGCGGGUUCGAGUCCCGUACGGAACG [C24U C30U C31G]: the yeast fitness came out at 0.623.

For GUUCCGUUGGCGUAAUGGUAACGUGUCUUACUCCUAAGGAGAAGACUGCGGGUUCGAGUCCCGUACGGAACG [C24U C29U C30A], the yeast fitness was 0.706.

As to GUUCCGUUGGCGUAAUGGUAACGUGUCUCCUUCCUAAGGAGAAGACUGCGGGUUCGAGUCCCGUACGUAACG [C24U C31U G68U], the yeast fitness was determined as 0.544.

As for GUUCCGUUGGCGUAAUGGUAACGUGUCUCUCUCCUAAGGAGAAGACUGUGGGCUCGAGUCCCGUACGGAACG [C24U C30U C49U U53C], the yeast fitness was no more than 0.5.

Regarding GUUCCGUUGGCGUAAUGGUAACGUGUCUCCAUCCUAAGGAGAAGACUGUGGGUUCGCGUCCCGUACGGAACG [C24U C31A C49U A57C], the yeast fitness was no more than 0.5.

In the case of GUUCCGUUGGCGUAAUGGUAACGUGUCUCCUUCCUAAGGAGAAGACUGCGGGUACGAGUCCCGUACGGAACG [C24U C31U U54A], the yeast fitness is no more than 0.5.

For the variant GUUCCGUUGGCGUAAUGGUAACGUGUCUCCAUCAUAAGGAGAAGACUGCGGGUUCCAGUCCCGUACGGAACG [C24U C31A C34A G56C], the yeast fitness was no more than 0.5.

As for GUUCCGUUGGCGUAAUGGUAACGUGUCUCCGUCGUAAGGAGAUGACUGCGGGUUCGAGUCCCGUACGCGACG [C24U C31G C34G A43U G68C A69G], the yeast fitness was no more than 0.5.

Take GUUCCGUUGGCGUAAUGGUAACGUGUCUUCCUCCUAAGGAGGAGACUGCGGGUUUGAGUCCCGUACGGAACG [C24U C29U A42G C55U]: the yeast fitness is no more than 0.5.

Take GUUCCGUUGGCGUAAUGGUAACGUGUCUCGCUCCUAAGGAGAAGACUGCGGGUUCGAGUCCCGUACGGAACG [C24U C30G]: the yeast fitness was found to be 0.836.

As for GUUCCGUUGGCGUAAUGGUAACGUGUCUCACUCCUAAGGAGAAGACUGCGGGUUCGAGUCCCGUACGGAACG [C24U C30A], the yeast fitness was 0.898.

Regarding GUUCCGUUGGCGUAAUGGUAACGUGUCUCCCUCCUAAGGAGAAGACUGCGGGUUCGAGUCCCGUUCGGCACG [C24U A65U A69C], the yeast fitness was 0.564.

Regarding GUUCCGUUGGCGUAAUGGUAACGUGUCUCACUCCUAAGGAGAAGACUGCGGGUUUGAGUCCCGUACGGAACG [C24U C30A C55U], the yeast fitness is no more than 0.5.

In the case of GUUCCGUUGGCGUAAUGGUAACGUGUCUCCGUUCUAAGGAGAAGACUGCGGGUUCGAGACCUGUACGGAACG [C24U C31G C33U U59A C62U], the yeast fitness is no more than 0.5.

As to GUUCCGUUGGCGUAAUGGUAACGUGUAUCUCUCCUAAGGAGAAGACUGCGGGUUCGAGUCCCUUACGGAACG [C24U C27A C30U G63U], the yeast fitness was no more than 0.5.

Consider GUUCCGUUGGCGUAAUGGUAACGUGUCUCCCUCCUAAGGAGAAGACUGCGGGUUCGAGUCCCGUACGGAUCG [C24U A70U], for which the yeast fitness turned out to be 0.881.

For GUUCCGUUGGCGUAAUGGUAACGUGUCUCUCUCUUAAGGAGAAGACUGCGGAUUCGAGUCCCGUACGGAACG [C24U C30U C34U G52A], the yeast fitness is no more than 0.5.

As to GUUCCGUUGGCGUAAUGGUAACGUGUCUCCGUCCUAAGGAGAAGACUGCGGGUUCGAGUCGCGUACGGAACG [C24U C31G C61G], the yeast fitness amounted to 0.513.

For the variant GUUCCGUUGGCGUAAUGGUAACGUGUCUCCGUCCUAAGGAGAAGAUUGCGGGUUCGAGUCCCGUACGGAACG [C24U C31G C46U], the yeast fitness was determined as 0.562.

In the case of GUUCCGUUGGCGUAAUGGUAACGUGUCUUCCUCCUUAGGAGAAGACUGCGGGUUCGAGUCCCGUACGGACCG [C24U C29U A36U A70C], the yeast fitness is no more than 0.5.

GUUCCGUUGGCGUAAUGGUAACGUGUCUCCUUCCUAAGGAGAAGACUGUGGGUUCGAGUCCCGUACGGAACG [C24U C31U C49U]: the yeast fitness is 0.874.

As for GUUCCGUUGGCGUAAUGGUAACGUGUUUCCCUCCUAAGGGGAAAACUGCCGGUUCGAGUCCCGUACGGAACG [C24U C27U A40G G44A G50C], the yeast fitness is no more than 0.5.

With GUUCCGUUGGCGUAAUGGUAACGUGUCUCCUUCCUAAGGAGAAGACUGUGGGUUCGAGUCCCGUACGGAUCG [C24U C31U C49U A70U], the yeast fitness stood at 0.64.

As for GUUCCGUUGGCGUAAUGGUAACGUGUCUUCCUCCUCAGGAGUAGACUGCGGGUUCGUGUCCCGUACGGAACG [C24U C29U A36C A42U A57U], the yeast fitness is 0.518.

Turning to GUUCCGUUGGCGUAAUGGUAACGUGUCUCCAUCUUAAGGAGAAGACUGCGGGUUCGAGUCCCGUACGGAACG [C24U C31A C34U], the yeast fitness is no more than 0.5.

As for GUUCCGUUGGCGUAAUGGUAACGUGUUUCCCUCCUAAGGAGACGACCGCGGGUUCGAGUCCCGUACGGAACG [C24U C27U A43C U47C], the yeast fitness worked out at 0.618.

In the case of GUUCCGUUGGCGUAAUGGUAACGUGUCUCCCUCCUAAGGAGAAGACUGCGGGUUCGAGUCCCGUACGGUCCG [C24U A69U A70C], the yeast fitness is 0.756.

GUUCCGUUGGCGUAAUGGUAACGUGUCUCGAUCCUAAGGAGAGGACUGCGGGUUCGAGUCCCGUACGGAACG [C24U C30G C31A A43G]: the yeast fitness is no more than 0.5.

As for GUUCCGUUGGCGUAAUGGUAACGUGUCUCCGUCCUAAGGAGAAGACUGCGGGUUCGAGUCCCGCACGGAACG [C24U C31G U64C], the yeast fitness is 0.572.

As to GUUCCGUUGGCGUAAUGGUAACGUGUCUUCCUCCUAAGGAGAAGACUGUGUGUUCGAGUCCCGUACGGAACG [C24U C29U C49U G51U], the yeast fitness is no more than 0.5.

For the variant GUUCCGUUGGCGUAAUGGUAACGUGUCUCCAUCCUAAGGAGAAGACUGCGGGUUCGCGUCCCGUACGGAACG [C24U C31A A57C], the yeast fitness amounted to 0.704.

Turning to GUUCCGUUGGCGUAAUGGUAACGUGUCUCCGUCCUAAGGAGAGGACUGCGGGUUCGAGUCCCGUACGGAACG [C24U C31G A43G], the yeast fitness was 0.69.

In the case of GUUCCGUUGGCGUAAUGGUAACGUGUCUGCCUUCUAAGGAGAAGACUGCGGGUUCGGGUCCCGUACGGAACG [C24U C29G C33U A57G], the yeast fitness was no more than 0.5.

Consider GUUCCGUUGGCGUAAUGGUAACGUGUCUCCAUAUUAAGGAGAAGAAUGCGGGUUCGAGUCCCGUACGGAACG [C24U C31A C33A C34U C46A], for which the yeast fitness was no more than 0.5.

Turning to GUUCCGUUGGCGUAAUGGUAACGUGUCUCCCUCCUAAGGAGAAGACUGCGGGUUCGUGUCCCGUACGGAACG [C24U A57U], the yeast fitness amounted to 0.641.

With GUUCCGUUGGCGUAAUGGUAACGUGUCUCCGUCCUAAGGAGAAGACUGCAGGUUCGAGUCCCGCACGGAACG [C24U C31G G50A U64C], the yeast fitness is no more than 0.5.

On to GUUCCGUUGGCGUAAUGGUAACGUGUCUUCGUCCUAAGGAGAAGACUGCGGGUUCGAGUCCCGUACGGAACG [C24U C29U C31G], for which the yeast fitness came out at 0.806.
